M5 ag = CHRM5 agonism in calcium assay | P08912 | CHO-K1 hM5 cells, Fluo-8 calcium fluorescence; 0% DMSO wells, 100% maximal acetylcholine response | activation, % at 3 µM | 360,000 compounds, 0.19% hits;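 active = activation above the run's mean over test compounds plus 3 SD, cut at about 23% in these data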;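 note: signal is peak over basal fluorescence ratio across the kinetic read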
CHRM5 antagonist = antagonists of human muscarinic M5 receptor (CHRM5) | CHO-hM5 cells, Fluo-8 calcium fluorescence, ACh EC80 | 360,000 compounds, 0.59% hits | inhibition, % at 3 µM;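 active = inhibition above a per-plate cutoff, the mean of that plate's test compounds plus 3 SD, cut at about 27% in these data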;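 note: 0% = acetylcholine EC80 with DMSO and 100% = DMSO without agonist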
M5 PAM = potentiates acetylcholine response at human M5 receptor | P08912 | CHO-K1 hM5, Fluo-8 calcium, ACh EC20 PAM; 0% = ACh EC20, 100% = ACh EC100 | activation, % at 3 µM | 360,000 compounds, 0.3% hits;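 active = activation above the run cutoff, the mean activation of all test compounds plus 3 SD, cut at about 18% in these data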
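System – CHO-K1 hM5 cells · Compound – 3 µM, single dose · Incubation – compound preincubation 140 s before EC20 acetylcholine addition · Technique – Fluo-8 calcium fluorescence · Measure – Max/basal fluorescence ratio as % of EC20–EC100 ACh window · Benchmarks – low control EC20 acetylcholine (0%), high control EC100 acetylcholine (100%) · Replication – singlicate, one well per test compound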
M4 ag = agonists of human muscarinic M4 receptor (CHRM4). P08173. CHO-K1 hM4/Gqi5, Fluo-8 calcium fluorescence; vehicle 0%, full acetylcholine response 100%. activation, % at 3 µM. 360,000 compounds, 0.14% hits. AID 624127;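 active = activation above the run mean over all test wells plus 3 SD, cut at about 32% in these data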;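 note: peak over basal fluorescence ratio per well then scaled between controls; 0% = DMSO wells and 100% = acetylcholine at EC100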
Target sequence (P08173 whole entry, looked up): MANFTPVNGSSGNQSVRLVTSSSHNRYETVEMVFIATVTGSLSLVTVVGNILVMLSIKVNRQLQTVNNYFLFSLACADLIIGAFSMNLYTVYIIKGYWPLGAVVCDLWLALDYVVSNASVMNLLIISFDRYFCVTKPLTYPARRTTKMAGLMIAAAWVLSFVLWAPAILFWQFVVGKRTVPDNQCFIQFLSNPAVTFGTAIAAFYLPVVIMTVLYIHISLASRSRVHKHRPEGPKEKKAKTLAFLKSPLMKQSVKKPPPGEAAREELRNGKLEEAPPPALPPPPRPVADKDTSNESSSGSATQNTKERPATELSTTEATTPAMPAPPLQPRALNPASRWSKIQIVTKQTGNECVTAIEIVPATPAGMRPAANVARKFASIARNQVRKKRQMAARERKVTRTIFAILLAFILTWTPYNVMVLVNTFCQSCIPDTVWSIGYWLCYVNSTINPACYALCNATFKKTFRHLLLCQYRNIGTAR
M4 antag = blocks acetylcholine activation of human M4 receptor; 360,000 compounds, 0.73% hits; CHO-hM4 cells, ACh EC80, Fluo-8 calcium fluorescence; P08173; inhibition, % at 3 µM;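 active = inhibition above its plate's cutoff, the mean inhibition of sample wells plus 3 SD, cut at about 27% in these data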;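 note: 0% = acetylcholine EC80 with DMSO and 100% = DMSO without agonist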
M4 PAM = positive allosteric modulators of human muscarinic M4 receptor. P08173. CHO-K1 hM4/Gqi5, Fluo-8 calcium fluorescence, ACh EC20; 0% = ACh EC20, 100% = maximal ACh. activation, % at 3 µM. 360,000 compounds, 0.4% hits. AID 624126;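 active = activation above its plate's cutoff, the mean activation of sample wells plus 3 SD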
* marks the source's active call; other numbers are inactive results. In the library only some 1.8% were active in any assay of this set; here they are far more common.

SMILES	M5 ag	CHRM5 antagonist	M5 PAM	M4 ag	M4 antag	M4 PAM
C=CC[n+]1c(/C=C2\C=Cc3cc(C)ccc3N2CC)ccc2ccccc21	4.8	37.5*	-15.4	12.4	32.7*	-20.9
Cc1cc(-c2ccccc2)[nH]c(=O)c1S(=O)(=O)c1ccc(Cl)cc1	2.4	4.0	-2.5	0.3	5.3	6.0
COc1cc2cc(C(c3nnnn3C3CCCC3)N(C)C3CCCCC3)c(=O)[nH]c2cc1OC (centres undefined)	-2.2	-1.2	-2.6	2.0	-7.7	3.7
COc1cccc(/C=N/Nc2snc(SC)c2C#N)c1O	21.1	16.7	-13.8	35.3*	9.5	-11.6
S=C(NCCc1ccccn1)Nc1cccc(Cl)c1	-2.6	5.6	-2.8	0.6	-0.1	3.7
Cc1ccc(NC2SC(=O)N(Cc3cccc(C(=O)O)c3)C2=O)cc1 (centres undefined)	-1.0	-0.9	22.6*	0.4	-4.8	1.3
CN1CCN(c2ncccc2S(=O)(=O)N2CCCCC2)CC1	-11.2	98.6*	-15.3	0.3	69.4*	-13.5
COC(=O)c1c(-c2ccncc2)csc1NC(=O)c1ccoc1C	-4.8	-2.6	-2.9	0.3	31.8*	48.2*
CCN(CC)CCCN(C(=O)c1ccccc1C)c1nc(-c2ccc(OC)cc2)cs1	-13.1	7.2	11.5	1.3	-3.5	-0.3
Cc1cc(NC(=O)COC(=O)C(C)Oc2ccc(Cl)cc2Cl)no1 (centres undefined)	-3.1	2.6	-1.9	1.8	-3.5	-1.6
COc1cc(Cl)ccc1OCc1cc(C(=O)N2CCCC(OC)C2)no1 (centres undefined)	-5.6	28.7*	-9.4	2.6	5.6	-1.2
CC[C@@]1(C(=O)OC)N[C@H](CN(C)C(=O)c2ccc(F)cc2)[C@@H]2C(=O)N(C)C(=O)[C@@H]21	-0.8	-7.9	3.8	-0.8	-1.8	-2.4
O=C(Nc1nc2nccc(-c3ccccc3)n2n1)c1ccccc1	-3.3	10.8	-3.3	-1.5	100.1*	-16.2
CC(C)Cn1c(-c2ccccc2F)n[nH]c1=S	-3.7	46.3*	2.5	0.6	8.2	18.3
CN(Cc1ccccc1)C(=O)CN1CCN(C(c2ccccc2)c2ccccc2)CC1	-17.8	10.7	-33.7	-0.4	50.0*	-26.9
CC[N+](CC)(CC#Cc1ccccc1)CC#Cc1ccccc1	-21.9	30.7*	-31.4	0.3	22.7	-47.7
Cc1ccc(-n2c(C)nn(CCOc3ccccc3)c2=O)cc1	-3.7	4.8	2.6	1.5	-8.2	4.8
O=C(O)c1ccccc1C(=O)NCc1ccc2c(c1)OCO2	-4.6	7.3	-1.3	0.0	7.8	3.4
COc1cc(/C=C2\SC(=O)N(c3ccc(Cl)cc3)C2=O)cc([N+](=O)[O-])c1O	0.0	10.0	2.3	-0.5	17.2	3.1
NC(=O)[C@@H]1CCOc2c(I)cc([N+](=O)[O-])cc2C(=O)N[C@@H](CO)C(=O)NCC(=O)N1	2.5	0.3	21.4*	0.1	-4.2	13.3
O=C1Nc2ccccc2N=C(c2ccc3c(c2)OCO3)C1N(C(=O)c1ccc2ccccc2c1)C1CC1 (centres undefined)	-0.5	-12.0	-6.8	2.0	-11.1	0.8
COc1ccc(Cl)cc1C(=O)NCC(c1ccco1)N1CCCC1 (centres undefined)	-7.1	1.4	-1.7	0.9	4.0	-8.4
O=C(Nc1ccccc1)Nc1ccccc1C(=O)NCc1ccccc1	-3.6	-0.9	-7.7	5.5	-9.5	-5.8
CCn1cc(C(=O)NCCCN2CC(C)CC(C)C2)c(=O)c2cc(S(=O)(=O)N(C)C3CCCCC3)ccc21 (centres undefined)	-9.8	0.6	0.5	0.2	33.3*	-14.1
COC(=O)Cc1ccc(OC2(C)CCN(Cc3ccccc3OC(F)F)C2)cc1 (centres undefined)	-3.5	4.1	-9.9	0.4	55.5*	-10.7
SMILES	M5 ag	CHRM5 antagonist	M5 PAM	M4 ag	M4 antag	M4 PAM
COc1ccc(CNC(=O)c2ccccc2SCC(=O)N2CCCC2)cc1OC	5.9	-0.6	-8.1	9.8	-9.5	-2.7
O=c1[nH]cnc2c1C(c1ccccc1[N+](=O)[O-])c1c(nc[nH]c1=O)O2	0.5	-13.5	20.9*	0.8	-0.2	12.7
Cc1sc2ncnc(NC3CCN(Cc4ccccc4)CC3)c2c1C	-7.6	29.3*	-29.4	10.9	19.1	-18.1
O=C(Nc1cccnc1)Nc1ccccc1Cl	0.9	-0.1	-2.8	0.1	-4.6	8.9
Cc1[nH]c2c(C)cccc2c1CCNC(=O)c1ccc2c(c1[N+](=O)[O-])C(=O)c1ccccc1C2=O	0.3	4.2	-1.3	2.4	29.3*	-10.1
CCCCNc1ccc2c3c(cccc13)C(=O)N(CCCC)C2=O	591.4*	97.0*	-21.4	267.2*	80.7*	-38.8
CC(=O)N1CCN(C23CC4CC(CC(C4)C2)C3)CC1	-1.1	1.8	-1.6	0.3	1.3	-1.2
CCn1c(=O)c(=O)[nH]c2cc(C(=O)NC3CCCc4ccccc43)ccc21 (centres undefined)	2.5	-1.3	0.5	-1.6	13.8	36.3*
Cc1oc(S(=O)(=O)N2CCCCC2)cc1NC(=O)Nc1ccccc1	2.8	12.2	-6.7	14.3	-8.1	-18.7
CCCCCC(C)NC(=O)CN1C(=O)NC(C)(c2ccc3ccccc3c2)C1=O (centres undefined)	-0.4	-10.0	4.2	3.5	-14.9	23.0*
CC(NCc1ccc(S(N)(=O)=O)cc1)C(=O)NCc1ccccc1 (centres undefined)	-1.0	5.8	3.6	-0.2	7.9	-0.4
Cc1ccc(C(=O)C(C)OC(=O)Cc2c[nH]c3ccccc23)cc1 (centres undefined)	-4.4	11.4	1.7	0.3	-3.2	2.1
CCC(C)Sc1ccc([C@@H]2[C@H]3C(=O)N(CC)C(=O)[C@H]3[C@]3(C(=O)OC)CCCCN23)cc1 (some centres undefined)	1.2	6.6	-3.4	2.3	-1.1	5.9
Cc1ccc(S(C)(=O)=O)cc1C(=O)OCC(=O)N1CCCC1=O	2.5	2.5	0.2	1.0	14.8	3.3
CC(C)c1ccc(/C=C/C(=O)NC(=S)NN2CCOCC2)cc1	-3.0	4.5	-3.2	5.7	-23.3	1.8
Cc1cc(=O)n2nc(N3CCCC(C(=O)N4CCc5ccccc54)C3)sc2n1 (centres undefined)	-7.9	6.1	-14.0	-1.5	31.8*	-18.1
O=C(NNc1ccccc1[N+](=O)[O-])Nc1ccc(Cl)c(Cl)c1	12.2	28.9*	-17.7	14.7	15.2	-8.3
CCCCN1C(=O)/C(=C/C=C2\Oc3ccccc3N2CC)SC1=S	47.6*	24.7	-8.1	19.5	21.6	-9.8
CCN(CC)S(=O)(=O)c1ccc(C(=O)Nc2c3c(nn2C(C)(C)C)CS(=O)(=O)C3)cc1	-1.9	-0.9	2.1	2.0	26.7*	9.9
